In ChEMBL document CHEMBL5696442, “Discovery of type II inhibitors of TGFβ-activated kinase 1 (TAK1) and mitogen-activated protein kinase kinase kinase kinase 2 (MAP4K2)” (J Med Chem, 2015):

Columns and labels:
[1] = biological target: DNA-PK/Ku70/Ku85 (Homo sapiens) (UniProt P78527+P12956+P13010); assay: Inhibition of DNAPK ATP labeling site harbouring KGGSWIQEINVAEKNWYPR in human A-375 cells at 0.05 uM by KiNativ Profiling analysis relative to control; type: cell-based
[2] = biological target: T1, Dual specificity mitogen-activated protein kinase kinase 5 (Homo sapiens) (UniProt Q13163); assay: Inhibition of MAP2K5 Lys2 labeling site in human A-375 cells at 0.05 uM by KiNativ Profiling analysis relative to control; type: cell-based
T1 sequence (whole entry): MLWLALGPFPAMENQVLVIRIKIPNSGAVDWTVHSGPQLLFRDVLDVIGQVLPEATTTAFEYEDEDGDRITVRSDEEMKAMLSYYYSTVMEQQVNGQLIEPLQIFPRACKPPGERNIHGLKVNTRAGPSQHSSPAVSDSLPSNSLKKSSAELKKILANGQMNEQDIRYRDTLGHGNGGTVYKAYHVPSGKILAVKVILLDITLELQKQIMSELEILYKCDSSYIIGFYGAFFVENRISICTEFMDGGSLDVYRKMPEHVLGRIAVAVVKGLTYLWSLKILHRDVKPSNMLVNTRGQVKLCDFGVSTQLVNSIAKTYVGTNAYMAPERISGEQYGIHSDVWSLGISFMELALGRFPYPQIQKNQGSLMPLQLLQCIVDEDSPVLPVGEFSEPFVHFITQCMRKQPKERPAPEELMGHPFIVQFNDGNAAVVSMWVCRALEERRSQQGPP

[3] = biological target: T2, Serine/threonine-protein kinase Chk1 (Homo sapiens) (UniProt O14757); assay: Inhibition of CHK1 Lys2 labeling site harbouring DIKPENLLLDER in human A-375 cells at 0.5 uM by KiNativ Profiling analysis relative to control; type: cell-based
T2 sequence (whole entry): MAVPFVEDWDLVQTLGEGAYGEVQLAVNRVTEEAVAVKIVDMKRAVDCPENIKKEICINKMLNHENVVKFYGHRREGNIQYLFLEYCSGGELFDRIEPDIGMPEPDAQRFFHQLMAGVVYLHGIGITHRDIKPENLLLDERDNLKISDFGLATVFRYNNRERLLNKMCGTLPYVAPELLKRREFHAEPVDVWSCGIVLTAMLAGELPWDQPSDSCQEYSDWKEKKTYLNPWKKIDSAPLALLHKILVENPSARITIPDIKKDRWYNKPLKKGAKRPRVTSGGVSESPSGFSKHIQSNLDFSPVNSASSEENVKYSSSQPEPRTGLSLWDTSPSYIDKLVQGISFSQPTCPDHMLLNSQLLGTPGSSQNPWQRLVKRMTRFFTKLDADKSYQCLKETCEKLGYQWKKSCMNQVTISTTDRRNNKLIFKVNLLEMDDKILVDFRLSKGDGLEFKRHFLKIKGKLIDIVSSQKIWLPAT
Outline: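 Live A375 melanoma cells were treated with compound at 5 or 0.5 μM. The cells were then lysed, and the lysates were labeled with a lysine-reactive ATP or ADP-biotin acyl probe (KiNativ). Inhibition is the compound's protection of each kinase labeling-site peptide from probe labeling, relative to untreated control.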

[4] = biological target: Cyclin-dependent kinase 17 (Homo sapiens) (UniProt Q00537); assay: Inhibition of PCTAIRE2 Lys1 labeling site harbouring SKLTENLVALKEIR in human A-375 cells at 0.5 uM by KiNativ Profiling analysis relative to control; type: cell-based
Chain of Cyclin-dependent kinase 17 (Homo sapiens) (Q00537 whole entry, looked up): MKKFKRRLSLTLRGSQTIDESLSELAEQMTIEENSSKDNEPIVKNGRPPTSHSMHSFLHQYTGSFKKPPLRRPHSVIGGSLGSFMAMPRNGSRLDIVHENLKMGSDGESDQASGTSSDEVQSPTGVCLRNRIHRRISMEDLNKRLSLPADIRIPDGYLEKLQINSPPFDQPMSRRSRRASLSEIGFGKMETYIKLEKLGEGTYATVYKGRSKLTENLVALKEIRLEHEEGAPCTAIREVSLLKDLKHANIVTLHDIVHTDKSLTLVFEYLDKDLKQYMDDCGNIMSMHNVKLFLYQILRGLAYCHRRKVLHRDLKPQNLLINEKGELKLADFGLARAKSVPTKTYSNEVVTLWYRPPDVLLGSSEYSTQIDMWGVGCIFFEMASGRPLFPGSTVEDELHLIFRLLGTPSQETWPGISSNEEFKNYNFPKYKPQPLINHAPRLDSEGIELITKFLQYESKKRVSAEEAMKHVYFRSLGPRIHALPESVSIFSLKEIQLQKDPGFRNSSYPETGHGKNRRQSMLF

[5] = biological target: T2, Serine/threonine-protein kinase Chk1 (Homo sapiens); assay: Inhibition of CHK1 Lys2 labeling site harbouring DIKPENLLLDERDNLK in human A-375 cells at 0.05 uM by KiNativ Profiling analysis relative to control; type: cell-based
[6] = biological target: Glycogen synthase kinase-3 alpha (Homo sapiens) (UniProt P49840); assay: Inhibition of GSK3A Lys2 labeling site in human A-375 cells at 0.05 uM by KiNativ Profiling analysis relative to control; type: cell-based
Chain of Glycogen synthase kinase-3 alpha (Homo sapiens) (P49840 2-483 limits assumed): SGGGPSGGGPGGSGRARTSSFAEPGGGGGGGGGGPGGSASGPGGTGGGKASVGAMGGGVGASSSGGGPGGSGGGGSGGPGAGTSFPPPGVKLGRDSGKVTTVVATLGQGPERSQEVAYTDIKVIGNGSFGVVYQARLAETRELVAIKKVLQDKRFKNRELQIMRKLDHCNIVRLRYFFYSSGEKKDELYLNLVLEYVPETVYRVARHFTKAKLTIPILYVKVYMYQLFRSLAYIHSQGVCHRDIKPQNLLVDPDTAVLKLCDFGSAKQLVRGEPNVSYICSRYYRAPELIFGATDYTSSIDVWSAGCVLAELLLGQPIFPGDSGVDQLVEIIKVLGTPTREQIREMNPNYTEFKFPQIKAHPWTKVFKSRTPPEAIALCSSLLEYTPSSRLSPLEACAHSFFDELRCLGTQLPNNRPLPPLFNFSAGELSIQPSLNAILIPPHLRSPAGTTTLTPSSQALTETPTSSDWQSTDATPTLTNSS

[7] = biological target: Misshapen-like kinase 1 (Homo sapiens) (UniProt Q8N4C8); assay: Inhibition of ZC3 Lys2 labeling site in human A-375 cells at 0.5 uM by KiNativ Profiling analysis relative to control; type: cell-based
Chain of Misshapen-like kinase 1 (Homo sapiens) (Q8N4C8 whole entry, looked up): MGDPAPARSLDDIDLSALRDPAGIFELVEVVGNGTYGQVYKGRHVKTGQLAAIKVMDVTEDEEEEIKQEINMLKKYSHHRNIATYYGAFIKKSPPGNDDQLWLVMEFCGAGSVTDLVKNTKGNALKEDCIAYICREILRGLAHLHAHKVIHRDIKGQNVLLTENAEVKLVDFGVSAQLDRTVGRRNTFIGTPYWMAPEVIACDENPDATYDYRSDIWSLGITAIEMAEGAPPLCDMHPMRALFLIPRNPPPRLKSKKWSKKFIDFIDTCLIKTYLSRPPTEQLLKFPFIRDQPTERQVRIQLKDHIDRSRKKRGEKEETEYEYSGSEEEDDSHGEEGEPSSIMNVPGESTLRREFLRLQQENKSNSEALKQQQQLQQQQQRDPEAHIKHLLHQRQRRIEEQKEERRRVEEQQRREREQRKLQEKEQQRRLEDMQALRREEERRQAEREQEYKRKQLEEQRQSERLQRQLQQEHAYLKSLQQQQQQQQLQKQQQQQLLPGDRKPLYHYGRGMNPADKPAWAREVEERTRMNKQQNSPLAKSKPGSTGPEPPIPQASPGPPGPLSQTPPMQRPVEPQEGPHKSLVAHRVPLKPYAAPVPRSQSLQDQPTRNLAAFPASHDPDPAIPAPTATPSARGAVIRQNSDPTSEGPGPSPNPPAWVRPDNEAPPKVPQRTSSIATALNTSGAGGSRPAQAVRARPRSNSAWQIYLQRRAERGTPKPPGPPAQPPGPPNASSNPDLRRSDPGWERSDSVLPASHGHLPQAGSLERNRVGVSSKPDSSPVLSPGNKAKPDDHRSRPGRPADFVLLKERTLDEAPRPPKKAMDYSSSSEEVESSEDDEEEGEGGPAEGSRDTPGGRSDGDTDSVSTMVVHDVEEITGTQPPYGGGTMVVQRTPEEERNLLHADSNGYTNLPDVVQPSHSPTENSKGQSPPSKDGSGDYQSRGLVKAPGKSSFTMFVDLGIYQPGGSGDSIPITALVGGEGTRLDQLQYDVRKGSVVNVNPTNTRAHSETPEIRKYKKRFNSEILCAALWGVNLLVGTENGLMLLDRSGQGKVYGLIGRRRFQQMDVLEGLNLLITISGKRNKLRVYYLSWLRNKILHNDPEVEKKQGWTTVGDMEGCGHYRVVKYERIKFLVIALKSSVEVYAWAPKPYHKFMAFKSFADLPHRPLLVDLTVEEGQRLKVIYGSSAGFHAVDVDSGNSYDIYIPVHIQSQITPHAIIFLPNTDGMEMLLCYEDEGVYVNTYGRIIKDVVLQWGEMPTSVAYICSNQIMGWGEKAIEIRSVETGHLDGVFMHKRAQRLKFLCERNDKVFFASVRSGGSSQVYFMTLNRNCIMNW

[8] = biological target: Mitogen-activated protein kinase 10 (Homo sapiens, UniProt P53779); assay: Inhibition of JNK3 (unknown origin) Lys2 labeling site by KiNativ Profiling analysis
Chain of Mitogen-activated protein kinase 10 (P53779 whole entry): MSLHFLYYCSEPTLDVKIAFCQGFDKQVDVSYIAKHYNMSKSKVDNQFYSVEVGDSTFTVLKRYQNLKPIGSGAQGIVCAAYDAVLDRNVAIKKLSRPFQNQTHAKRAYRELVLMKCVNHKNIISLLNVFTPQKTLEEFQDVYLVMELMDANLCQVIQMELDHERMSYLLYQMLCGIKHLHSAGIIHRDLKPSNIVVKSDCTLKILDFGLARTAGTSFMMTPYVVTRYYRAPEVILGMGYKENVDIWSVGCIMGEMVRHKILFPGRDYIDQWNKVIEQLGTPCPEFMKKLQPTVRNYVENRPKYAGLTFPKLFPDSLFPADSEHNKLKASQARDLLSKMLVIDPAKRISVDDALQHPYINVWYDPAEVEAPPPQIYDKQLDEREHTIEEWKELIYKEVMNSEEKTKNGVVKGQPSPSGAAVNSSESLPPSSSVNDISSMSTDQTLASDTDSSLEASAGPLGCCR

[9] = biological target: Cyclin-dependent kinase 18 (Homo sapiens) (UniProt Q07002); assay: Inhibition of PCTAIRE3 Lys1 labeling site harbouringSKLTENLVALKEIR in human A-375 cells at 5 uM by KiNativ Profiling analysis relative to control; type: cell-based
Chain of Cyclin-dependent kinase 18 (Homo sapiens) (Q07002 whole entry): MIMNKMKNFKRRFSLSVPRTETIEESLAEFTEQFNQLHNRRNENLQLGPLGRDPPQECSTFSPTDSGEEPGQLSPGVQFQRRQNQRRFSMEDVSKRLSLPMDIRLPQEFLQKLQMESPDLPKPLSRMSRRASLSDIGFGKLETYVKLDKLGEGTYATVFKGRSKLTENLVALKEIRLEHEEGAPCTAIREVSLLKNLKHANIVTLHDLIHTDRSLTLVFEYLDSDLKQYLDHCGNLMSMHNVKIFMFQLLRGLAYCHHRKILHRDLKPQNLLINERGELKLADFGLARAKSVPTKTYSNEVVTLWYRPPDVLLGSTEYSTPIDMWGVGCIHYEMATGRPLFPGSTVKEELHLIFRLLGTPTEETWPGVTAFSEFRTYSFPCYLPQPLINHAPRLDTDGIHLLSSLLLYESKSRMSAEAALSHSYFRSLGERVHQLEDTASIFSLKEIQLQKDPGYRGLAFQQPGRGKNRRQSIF
Outline: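 Live A375 melanoma cells were treated with compound at 5 or 0.5 μM, then lysed. Lysates were labeled with a lysine-reactive ATP or ADP-biotin probe. Read-out was the compound's protection of kinase labeling sites from probe labeling (KiNativ).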

[10] = biological target: Cyclin-dependent kinase 17 (Homo sapiens) (UniProt Q00537); assay: Inhibition of PCTAIRE2 Lys2 labeling site in human A-375 cells at 0.5 uM by KiNativ Profiling analysis relative to control; type: cell-based
[11] = biological target: Tyrosine-protein kinase ABL2 (Homo sapiens, UniProt P42684); assay: Inhibition of ARG ACT labeling site in human A-375 cells at 0.5 uM by KiNativ Profiling analysis relative to control; type: cell-based
Chain of Tyrosine-protein kinase ABL2 (P42684 whole entry): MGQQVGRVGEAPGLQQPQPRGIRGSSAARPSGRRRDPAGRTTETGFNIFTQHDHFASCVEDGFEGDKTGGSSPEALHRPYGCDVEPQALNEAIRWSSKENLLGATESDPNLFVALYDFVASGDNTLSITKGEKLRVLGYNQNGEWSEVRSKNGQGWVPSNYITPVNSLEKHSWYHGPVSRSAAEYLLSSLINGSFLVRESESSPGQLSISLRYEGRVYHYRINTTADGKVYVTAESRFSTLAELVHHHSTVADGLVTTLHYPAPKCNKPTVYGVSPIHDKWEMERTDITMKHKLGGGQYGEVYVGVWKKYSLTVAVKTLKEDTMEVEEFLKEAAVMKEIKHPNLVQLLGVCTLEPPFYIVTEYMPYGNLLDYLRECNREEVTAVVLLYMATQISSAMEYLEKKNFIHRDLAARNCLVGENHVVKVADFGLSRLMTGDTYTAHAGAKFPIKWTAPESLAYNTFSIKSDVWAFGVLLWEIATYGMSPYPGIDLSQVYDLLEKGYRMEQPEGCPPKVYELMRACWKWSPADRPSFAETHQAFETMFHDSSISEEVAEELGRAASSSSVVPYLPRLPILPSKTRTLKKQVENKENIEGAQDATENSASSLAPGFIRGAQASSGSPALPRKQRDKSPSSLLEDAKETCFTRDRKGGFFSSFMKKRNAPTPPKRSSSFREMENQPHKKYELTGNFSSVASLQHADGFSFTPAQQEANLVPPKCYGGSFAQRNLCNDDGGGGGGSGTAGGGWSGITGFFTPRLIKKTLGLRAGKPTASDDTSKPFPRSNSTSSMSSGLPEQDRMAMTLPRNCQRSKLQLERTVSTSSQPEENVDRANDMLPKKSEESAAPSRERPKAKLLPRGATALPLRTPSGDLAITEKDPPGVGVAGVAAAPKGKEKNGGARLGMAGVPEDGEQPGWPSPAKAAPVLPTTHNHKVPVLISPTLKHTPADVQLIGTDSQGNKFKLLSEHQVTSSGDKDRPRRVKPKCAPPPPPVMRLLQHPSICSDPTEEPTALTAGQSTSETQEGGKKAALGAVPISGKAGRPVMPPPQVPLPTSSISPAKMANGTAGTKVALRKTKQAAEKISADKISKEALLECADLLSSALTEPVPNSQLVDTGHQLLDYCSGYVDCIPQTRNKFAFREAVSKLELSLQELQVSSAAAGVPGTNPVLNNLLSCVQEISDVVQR
Outline: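 Intact A375 melanoma cells were treated with compound at 5 or 0.5 μM, then lysed. Lysate kinases were labeled with a lysine-reactive ATP or ADP-biotin probe (KiNativ). Inhibition is read as protection of each kinase labeling site from probe labeling.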

[12] = biological target: T3, Mitogen-activated protein kinase kinase kinase 2 (Homo sapiens) (UniProt Q9Y2U5); assay: Inhibition of MAP3K2 Lys1 labeling site harbouring ELAVKQVQFDPDSPETSKEVNALECEIQLLK in human A-375 cells at 0.05 uM by KiNativ Profiling analysis relative to control; type: cell-based
T3 sequence (whole entry): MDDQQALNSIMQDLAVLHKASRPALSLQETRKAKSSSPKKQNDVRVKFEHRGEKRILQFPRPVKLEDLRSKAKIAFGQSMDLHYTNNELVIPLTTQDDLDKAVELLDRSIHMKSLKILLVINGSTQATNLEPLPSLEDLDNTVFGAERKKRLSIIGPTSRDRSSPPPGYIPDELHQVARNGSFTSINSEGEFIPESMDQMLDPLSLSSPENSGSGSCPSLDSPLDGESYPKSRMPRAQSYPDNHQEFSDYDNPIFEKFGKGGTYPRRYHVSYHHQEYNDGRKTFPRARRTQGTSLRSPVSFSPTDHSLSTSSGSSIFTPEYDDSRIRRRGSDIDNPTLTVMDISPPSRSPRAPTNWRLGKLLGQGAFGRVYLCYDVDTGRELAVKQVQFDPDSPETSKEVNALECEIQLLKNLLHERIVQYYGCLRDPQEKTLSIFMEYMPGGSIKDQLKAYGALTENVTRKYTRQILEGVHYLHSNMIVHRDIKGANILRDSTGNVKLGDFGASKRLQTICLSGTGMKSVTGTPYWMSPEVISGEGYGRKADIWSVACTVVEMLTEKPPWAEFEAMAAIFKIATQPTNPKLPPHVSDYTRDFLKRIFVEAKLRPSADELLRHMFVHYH

With `CCN1CCN(Cc2ccc(NC(=O)c3ccc(C)c(Oc4ccnc5[nH]ccc45)c3)cc2C(F)(F)F)CC1` as the compound, how does the inhibition [1] read?
Its inhibition is 6.7%.

What about the inhibition [2] of the same compound?
Its inhibition is 19.1%.

And the inhibition [3]?
Its inhibition is 45.2%.

And the inhibition [4]?
The inhibition was 31.7%.

And the inhibition [5]?
The inhibition was 47.1%.

What about the inhibition [6] of the same compound?
The inhibition was 0.3%.

What about the inhibition [7] of the same compound?
The inhibition was 70.8%.

What about the IC50 [8] of the same compound?
Its IC50 is greater than 10 µM.

What about the inhibition [9] of the same compound?
The inhibition was 73.3%.

What about the inhibition [10] of the same compound?
Its inhibition is 54.6%.

What about the inhibition [11] of the same compound?
The inhibition was greater than 95%.

What about the inhibition [12] of the same compound?
The inhibition was 11.8%.

How did the inhibition [1] turn out when `CCN1CCN(Cc2ccc(NC(=O)c3ccc(C)c(/C=C/c4cnc5[nH]ccc5c4OC)c3)cc2C(F)(F)F)CC1` was run?
Its inhibition is -3.2%.

And the inhibition [2]?
Its inhibition is -5.6%.

And the inhibition [3]?
Its inhibition is 19.4%.

And the inhibition [4]?
Its inhibition is 11.3%.

And the inhibition [5]?
The inhibition was 2.9%.

What about the inhibition [6] of the same compound?
Its inhibition is 14.4%.

And the inhibition [7]?
Its inhibition is 48.1%.

What about the IC50 [8] of the same compound?
Its IC50 is greater than 10 µM.

And the inhibition [9]?
The inhibition was 24.3%.

What about the inhibition [10] of the same compound?
The inhibition was 29.6%.

And the inhibition [11]?
Its inhibition is greater than 98%.

What about the inhibition [12] of the same compound?
The inhibition was 5.2%.
